Assay results: PMC4635625 (Neuropharmacology, 2015)
Structures can show the parent of a compound that is named as a salt. Where two headings read alike, the source gives them in different places.

Assays:
[1] = target: α6L9′Sβ2L9′SLFM/AAQA (α6β2‡) nAChR (Rattus norvegicus, UniProt P12390+P43143, L273S/L280S/L348M/R364A/R365A/R367A); test: cell-based; type: cell-based
[2] = target: α6β2‡ nAChR, TrpB (α6:W149) = 5-CNTrp (Rattus norvegicus, UniProt P12390+P43143, L273S/L280S/L348M/R364A/R365A/R367A/W179X); test: TEVC dose-response, nonsense suppression, CNTrp at TrpB; type: cell-based; details: 10:1 α6β2‡
[3] = target: α6β2‡ nAChR, TrpB (α6:W149) = Trp (Rattus norvegicus, UniProt P12390+P43143, L273S/L280S/L348M/R364A/R365A/R367A); test: TEVC dose-response, nonsense suppression series, Trp at TrpB; type: cell-based
Sequence of α6β2‡ nAChR, TrpB (α6:W149) = Trp (P43143 31-493 L280S): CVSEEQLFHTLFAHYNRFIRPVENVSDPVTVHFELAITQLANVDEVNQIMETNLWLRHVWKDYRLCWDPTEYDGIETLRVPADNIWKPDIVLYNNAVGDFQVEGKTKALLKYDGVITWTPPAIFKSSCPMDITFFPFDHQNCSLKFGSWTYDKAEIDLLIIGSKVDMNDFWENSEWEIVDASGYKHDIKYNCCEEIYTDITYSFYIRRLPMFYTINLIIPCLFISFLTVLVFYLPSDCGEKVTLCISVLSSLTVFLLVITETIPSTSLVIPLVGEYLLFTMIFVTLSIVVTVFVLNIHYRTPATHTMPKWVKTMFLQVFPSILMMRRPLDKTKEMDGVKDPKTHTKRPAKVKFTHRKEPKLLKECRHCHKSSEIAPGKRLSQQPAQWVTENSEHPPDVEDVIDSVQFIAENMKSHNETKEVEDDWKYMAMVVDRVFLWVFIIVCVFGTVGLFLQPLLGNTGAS
Sequence of α6β2‡ nAChR, TrpB (α6:W149) = Trp (P12390 25-500 L273S/L348M/R364A/R365A/R367A): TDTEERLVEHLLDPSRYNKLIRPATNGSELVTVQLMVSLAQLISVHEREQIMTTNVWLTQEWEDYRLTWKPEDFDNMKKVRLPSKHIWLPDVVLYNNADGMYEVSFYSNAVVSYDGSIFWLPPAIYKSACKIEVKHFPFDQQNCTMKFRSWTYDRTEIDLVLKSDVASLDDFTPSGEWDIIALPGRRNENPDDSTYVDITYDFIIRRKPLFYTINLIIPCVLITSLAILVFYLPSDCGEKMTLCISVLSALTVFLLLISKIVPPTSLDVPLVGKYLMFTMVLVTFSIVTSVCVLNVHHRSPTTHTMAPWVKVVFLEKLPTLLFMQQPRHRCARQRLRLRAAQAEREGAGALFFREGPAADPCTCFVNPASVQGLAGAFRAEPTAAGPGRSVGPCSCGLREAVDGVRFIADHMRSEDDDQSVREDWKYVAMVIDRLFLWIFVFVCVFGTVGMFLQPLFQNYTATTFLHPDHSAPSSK

[4] = target: TrpB (α6:W149) in α6β2‡ nAChR (Rattus norvegicus, UniProt P12390+P43143, L273S/L280S/L348M/R364A/R365A/R367A); test: Fluorination plot; type: cell-based; details: for cation-π interaction with the indole side chain of TrpB: fluorination plot at TrpB in α6β2‡
Sequence of TrpB (α6:W149) in α6β2‡ nAChR (P43143 31-493 L280S): as the sequence (P43143 31-493 L280S) above
Sequence of TrpB (α6:W149) in α6β2‡ nAChR (P12390 25-500 L273S/L348M/R364A/R365A/R367A): as the sequence (P12390 25-500 L273S/L348M/R364A/R365A/R367A) above
Method in brief: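 Rat α6β2‡ with UAG at TrpB, 10:1 α6:β2 mRNA, coinjected with photodeprotected fluoro-Trp–tRNA (25 ng mRNA per cell) into stage V–VI Xenopus oocytes; 24–48 h at 18 °C in ND96 pH 7.5. TEVC at −60 mV, 15 s agonist pulses in Ca2+-free ND96. EC50 from Hill fits of normalized averaged data. Log fold-shift in EC50 plotted against calculated cation–fluoro-Trp binding energy.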

α4β2 nAChR = details: ref Dougherty and Van Arnam, 2014; cited from earlier work
[5] = target: α6β2‡ nAChR, TrpB (α6:W149) = 4-F1Trp (Rattus norvegicus, UniProt P12390+P43143, L273S/L280S/L348M/R364A/R365A/R367A/W179X); test: TEVC dose-response, nonsense suppression, 4-F1Trp at TrpB; type: cell-based; details: TrpB = 4-F1Trp; 10:1 α6β2‡
[6] = target: α6β2‡ nAChR, TrpB (α6:W149) = 5,7-F2Trp (Rattus norvegicus, UniProt P12390+P43143, L273S/L280S/L348M/R364A/R365A/R367A/W179X); test: TEVC dose-response, nonsense suppression, F2Trp at TrpB; type: cell-based
[7] = target: α6β2‡ nAChR, TrpB (α6:W149) = 5-Me-Trp (Rattus norvegicus, UniProt P12390+P43143, L273S/L280S/L348M/R364A/R365A/R367A/W179X); test: TEVC dose-response, nonsense suppression, MeTrp at TrpB; type: cell-based
[8] = target: α6β2‡ nAChR, TrpB (α6:W149) = 5-Br-Trp (Rattus norvegicus, UniProt P12390+P43143, L273S/L280S/L348M/R364A/R365A/R367A/W179X); test: TEVC dose-response, nonsense suppression, BrTrp at TrpB; type: cell-based
[9] = target: α6β2‡ nAChR, TrpB (α6:W149) = 5-F1Trp (Rattus norvegicus, UniProt P12390+P43143, L273S/L280S/L348M/R364A/R365A/R367A/W179X); test: TEVC dose-response, nonsense suppression, 5-F1Trp at TrpB; type: cell-based
muscle-type nAChR = details: ref Beene et al., 2002; cited from earlier work
[10] = target: α6β2‡ nAChR, TrpB (α6:W149) = 6-F1Trp (Rattus norvegicus, UniProt P12390+P43143, L273S/L280S/L348M/R364A/R365A/R367A/W179X); test: TEVC dose-response, nonsense suppression, 6-F1Trp at TrpB; type: cell-based; details: TrpB = 6-F1Trp; 10:1 α6β2‡
[11] = target: α6β2‡ nAChR, TrpB (α6:W149) = 5,6,7-F3Trp (Rattus norvegicus, UniProt P12390+P43143, L273S/L280S/L348M/R364A/R365A/R367A/W179X); test: TEVC dose-response, nonsense suppression, F3Trp at TrpB; type: cell-based
α6β2‡ nAChR = α6β2‡ nAChR (Rattus norvegicus, UniProt P12390+P43143, L273S/L280S/L348M/R364A/R365A/R367A); type: cell-based
Sequence of α6β2‡ nAChR (P43143 31-493 L280S): as the sequence (P43143 31-493 L280S) above
Sequence of α6β2‡ nAChR (P12390 25-500 L273S/L348M/R364A/R365A/R367A): as the sequence (P12390 25-500 L273S/L348M/R364A/R365A/R367A) above

[12] = agonist panel, α6-biased population, Hill coefficient
[13] = agonist panel, α6-biased population, range of maximum currents
[14] = agonist panel, α6-biased population, holding potential −60 mV
[15] = Table 4, fold-shift in EC50 relative to Trp

Sequence of α6L9′Sβ2L9′SLFM/AAQA (α6β2‡) nAChR (P43143 31-493 L280S): as the sequence (P43143 31-493 L280S) above
Sequence of α6L9′Sβ2L9′SLFM/AAQA (α6β2‡) nAChR (P12390 25-500 L273S/L348M/R364A/R365A/R367A): as the sequence (P12390 25-500 L273S/L348M/R364A/R365A/R367A) above

c1cnc2cc3c(cc2n1)[C@@H]1CNC[C@H]3C1 [Var, varenicline]
EC50 ([1]; EC50, agonist panel, α6-biased population, holding potential −60 mV): 31 ± 3 nM
potency (EC50) relative to ACh ([1]; agonist panel at α6β2‡, in words): slightly more potent
nH [1, 12]: 1.08 ± 0.08
Imax [1, 13]: 0.51–12.1 µA

CC(=O)OCC[N+](C)(C)C [ACh, Acetylcholine chloride]
Imax [2]: 0.31–13.3 uA
Imax ([3]; 10:1 α6β2‡): 0.28–14.9 uA
nH ([3]; 10:1 α6β2‡): 1.36 ± 0.03
slope of linear trend of fluorination plot ([4]; 10:1 α6β2‡, trend excludes 5-CNTrp and 4-F1Trp): −0.10
cation-π interaction with the indole side chain of TrpB [4]: strong cation-π interaction
cation-π interaction to TrpB (α4β2 nAChR): strong cation-π interaction
Imax [5]: 0.71–6.92 uA
Imax ([6]; 10:1 α6β2‡): 0.76–9.33 uA
nH ([6]; 10:1 α6β2‡): 1.43 ± 0.02
Imax ([7]; 10:1 α6β2‡): 0.19–19.4 uA
nH ([7]; 10:1 α6β2‡): 1.18 ± 0.02
Imax ([8]; 10:1 α6β2‡): 0.22–15.1 uA
nH ([8]; 10:1 α6β2‡): 1.32 ± 0.04
nH [1, 12]: 1.36 ± 0.03
Imax [1, 13]: 0.28–14.9 µA
nH ([1]; α6:β2 mRNA ratio 1:1, Hill coefficient): 1.15 ± 0.06
Imax ([1]; α6:β2 mRNA ratio 1:1, range of maximum currents): 4.42–14.2
nH ([1]; α6:β2 mRNA ratio 1:2, Hill coefficient): 1.23 ± 0.05
Imax ([1]; α6:β2 mRNA ratio 1:2, range of maximum currents): 3.06–31.7
nH ([1]; α6:β2 mRNA ratio 1:5, Hill coefficient): 0.95 ± 0.04
Imax ([1]; α6:β2 mRNA ratio 1:5, range of maximum currents): 0.70–8.21
nH ([1]; α6:β2 mRNA ratio 1:10, Hill coefficient): 0.83 ± 0.02
Imax ([1]; α6:β2 mRNA ratio 1:10, range of maximum currents): 1.01–4.67
nH ([1]; α6:β2 mRNA ratio 1:20, Hill coefficient): 0.86 ± 0.03
Imax ([1]; α6:β2 mRNA ratio 1:20, range of maximum currents): 1.01–10.9
nH ([1]; α6:β2 mRNA ratio 2:1, Hill coefficient): 1.14 ± 0.03
Imax ([1]; α6:β2 mRNA ratio 2:1, range of maximum currents): 0.94–79.5
nH ([1]; α6:β2 mRNA ratio 5:1, Hill coefficient): 1.17 ± 0.04
Imax ([1]; α6:β2 mRNA ratio 5:1, range of maximum currents): 0.70–79.9
nH ([1]; α6:β2 mRNA ratio 10:1, Hill coefficient): 1.17 ± 0.04
Imax ([1]; α6:β2 mRNA ratio 10:1, range of maximum currents): 4.85–70.7
nH ([1]; α6:β2 mRNA ratio 20:1, Hill coefficient): 1.64 ± 0.05
Imax ([1]; α6:β2 mRNA ratio 20:1, range of maximum currents): 0.25–1.44
nH ([1]; α6:β2 mRNA ratio 50:1, Hill coefficient): 1.17 ± 0.03
Imax ([1]; α6:β2 mRNA ratio 50:1, range of maximum currents): 8.25–57.3
currents in response to acetylcholine ([1]; α6L9′Sβ2L9′SLFM/AAQA in oocytes): greater than 1 µA
nH ([9]; TrpB = 5-F1Trp, 10:1 α6β2‡): 1.37 ± 0.03
cation-π interaction (muscle-type nAChR): does
Imax [10]: 0.18–4.28 uA
nH [10]: 1.30 ± 0.04
Imax ([11]; 10:1 α6β2‡): 0.09–1.94 uA
nH ([11]; 10:1 α6β2‡): 1.04 ± 0.03

O=c1cccc2n1C[C@@H]1CNC[C@H]2C1 [Cyt, cytisine]
Eff (α6β2‡ nAChR): 0.28 ± 0.01
Imax [1]: 0.57–31.9 µA
nH [1]: 1.31 ± 0.05
potency (EC50) relative to ACh [1]: slightly more potent
EC50 ([1]; EC50): 27 ± 1 nM

Clc1ccc(C2CC3CCC2N3)cn1 (racemic) [Epi, (±)-epibatidine]
nH [1, 12]: 1.9 ± 0.2
Imax [1, 13]: 0.47–2.81 µA

C[N+](C)(C)CCO [Ch, choline chloride]
Eff (α6β2‡ nAChR): 0.33 ± 0.02
Imax [1]: 2.08–15.4 µA
nH [1]: 1.32 ± 0.05
EC50 ([1]; EC50): 159000 ± 7000 nM

C[N+](C)(C)CCOC(N)=O.[Cl-] [CCh, carbamylcholine chloride]
EC50 [1, 14]: 1360 ± 50 nM
nH [1, 12]: 1.12 ± 0.04
Imax [1, 13]: 3.63–52.5 µA

C1=C(/c2cncnc2)CCCNCC/1 [TC299]
EC50 ([3]; Table 4): 93 ± 4 nM
Imax ([3]; Table 4): 0.33–3.78 µA
nH ([3]; Table 4): 1.09 ± 0.04
Fold [3, 15]: 1
EC50 ([6]; Table 4): 138 ± 6 nM
Imax ([6]; Table 4): 0.06–1.87 µA
nH ([6]; Table 4): 0.98 ± 0.04
Fold [6, 15]: 1.48
EC50 ([7]; Table 4): 73 ± 4 nM
Imax ([7]; Table 4): 0.15–2.35 µA
nH ([7]; Table 4): 0.92 ± 0.03
Fold [7, 15]: 0.78
EC50 ([8]; Table 4): 250 ± 8 nM
Imax ([8]; Table 4): 0.1–7.71 µA
nH ([8]; Table 4): 1.01 ± 0.03
Fold [8, 15]: 2.69
EC50 [1, 14]: 71 ± 3 nM
nH [1, 12]: 0.99 ± 0.04
Imax [1, 13]: 1.73–21.9 µA
EC50 ([9]; Table 4, TrpB = F1Trp): 220 ± 10 nM
Imax ([9]; Table 4, TrpB = F1Trp): 0.27–3.49 µA
nH ([9]; Table 4, TrpB = F1Trp): 1.01 ± 0.04
Fold ([9]; Table 4, fold-shift in EC50 relative to Trp, TrpB = F1Trp): 2.37
EC50 ([11]; Table 4): 630 ± 30 nM
Imax ([11]; Table 4): 0.05–0.28 µA
nH ([11]; Table 4): 0.90 ± 0.03
Fold [11, 15]: 6.77

CN1CCC[C@H]1c1cccnc1 [Nic, (−)-nicotine tartrate]
Eff (α6β2‡ nAChR): 0.49 ± 0.03
Imax ([3]; Table 4): 0.09–5.8 µA
nH ([3]; Table 4): 1.43 ± 0.06
cation-π interaction with the indole side chain of TrpB [4]: do not make cation-π interactions
cation-π interaction to TrpB (α4β2 nAChR): strong cation-π interaction
Imax ([6]; Table 4): 0.32–2.13 µA
nH ([6]; Table 4): 1.30 ± 0.06
Imax ([7]; Table 4): 0.31–3.95 µA
nH ([7]; Table 4): 1.36 ± 0.05
Imax ([8]; Table 4): 0.08–5.65 µA
nH ([8]; Table 4): 1.42 ± 0.04
Imax [1]: 9.48–54.4 µA
nH [1]: 1.38 ± 0.05
Imax ([9]; Table 4, TrpB = F1Trp): 0.07–2.06 µA
nH ([9]; Table 4, TrpB = F1Trp): 1.39 ± 0.06
Imax ([11]; Table 4): 0.05–1.05 µA
nH ([11]; Table 4): 1.28 ± 0.03
